Broadly, the ED50 is the midpoint of the dose-response relation. Broadly, the EC50 is the concentration that produces a half-maximal response.

Calls of active or inactive are those of the source. The calls are words filed in the database; no cut-off is given here.

These results are taken from ChEMBL document CHEMBL1143977, “Disruption of Kv1.1 N-type inactivation by novel small molecule inhibitors (disinactivators)” (Bioorg Med Chem, 2008).

Assay [1] concerns the target T1, Potassium voltage-gated channel subfamily A member 1 (Homo sapiens, UniProt Q09470). The assay is described as follows: Inhibition of Kvbeta-1-mediated inactivation of Kv1.1 channel expressed in xenopus oocytes at 50 uM by voltage clamp assay. Type of assay: cell-based. Set-up: scale not given: the % may be the effect or the level left. The conditions noted are these: Oocyte. In short, it runs like this:
(§1)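 Stage V–VI Xenopus oocytes injected with ~0.5–5 ng mRNA and kept 1–4 days in ND-96 (pH 7.6). Either Kv1.1 plus Kvβ1 RNA at 1:160, or a chimera (Kvβ1 residues 1–70 fused through a Ser to Kv1.1 N-terminus). Two-electrode clamp in perfused ND-96 with 3 M KCl electrodes. Held at −80 mV, stepped 200 ms to +50 mV. Disinactivation = 100·Iss/Ipeak, ≥3 experiments, mean ± SEM. EC50 from logistic fit.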

Assay [2] has as its target T2, Voltage-gated potassium channel subfamily A member 1/beta-1 (Homo sapiens, UniProt Q09470+Q14722). The assay is described as follows: Inhibition of Kv1.1/Kvbeta1 N terminal chimera channel inactivation expressed in xenopus oocytes at 50 uM by voltage clamp assay. Type of assay: cell-based. On the set-up: scale not given: the % may be the effect or the level left. The conditions noted are these: Oocyte. In short, it runs like this:
as §1

Assay [3] concerns the target T3, A-type voltage-gated potassium channel KCND2 (Homo sapiens) (UniProt Q9NZV8).
T3 sequence (whole entry): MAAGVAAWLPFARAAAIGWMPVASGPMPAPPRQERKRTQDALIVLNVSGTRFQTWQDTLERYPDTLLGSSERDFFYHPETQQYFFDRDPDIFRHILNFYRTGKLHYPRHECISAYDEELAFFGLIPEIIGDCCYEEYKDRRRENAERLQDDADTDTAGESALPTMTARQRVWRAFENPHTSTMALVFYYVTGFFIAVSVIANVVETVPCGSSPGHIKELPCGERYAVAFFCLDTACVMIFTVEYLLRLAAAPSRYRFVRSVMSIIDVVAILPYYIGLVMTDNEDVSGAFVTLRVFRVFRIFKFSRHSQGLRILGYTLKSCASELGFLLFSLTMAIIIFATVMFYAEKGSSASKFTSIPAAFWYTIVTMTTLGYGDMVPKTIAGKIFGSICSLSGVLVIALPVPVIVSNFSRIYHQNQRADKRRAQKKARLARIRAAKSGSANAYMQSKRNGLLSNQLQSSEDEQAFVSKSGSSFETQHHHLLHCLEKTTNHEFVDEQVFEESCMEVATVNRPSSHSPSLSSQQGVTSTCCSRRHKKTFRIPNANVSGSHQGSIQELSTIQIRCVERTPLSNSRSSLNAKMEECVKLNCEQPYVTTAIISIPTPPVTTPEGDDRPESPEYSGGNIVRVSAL
The assay can be described thus: Inhibition of Kv4.2 channel inactivation expressed in xenopus oocytes at 30 uM by voltage clamp assay. It is filed as cell-based. The conditions noted are these: Oocyte.

Assay [4] has as its target T1, Potassium voltage-gated channel subfamily A member 1. The assay is described as follows: Inhibition of Kvbeta-1-mediated inactivation of Kv1.1 channel expressed in xenopus oocytes at 200 uM by voltage clamp assay. It is filed as cell-based. Set-up: scale not given: the % may be the effect or the level left. The conditions noted are these: Oocyte.
For assay [5], the system named is Mus musculus. The assay can be described thus: Anticonvulsant activity in ip dosed CF1 mouse assessed as inhibition of pentylenetetrazole-induced seizure. It is filed as functional. In short, it runs like this: (§2)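 Male CF-1 mice, 20–25 g, free access to food and water. Compound in 2% Tween 80/1% methylcellulose/saline given ip 30 min before PTZ 85 mg/kg sc. Mice observed 30 min in individual chambers. Groups of eight scored for presence or absence of clonic seizure (forelimb and hindlimb paddling with loss of righting). ED50 in mg/kg, or number of mice seizing out of eight.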

Assay [6] addresses T4, Potassium voltage-gated channel subfamily A member 4 (Homo sapiens, UniProt P22459). The assay is described as follows: Inhibition of Kv1.4 channel inactivation expressed in xenopus oocytes by voltage clamp assay. It is filed as cell-based, Oocyte. The method, boiled down:
(§3)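 Kv1.4 expressed in stage V–VI Xenopus oocytes and recorded 1–4 days after injection. Two-electrode voltage clamp in perfused ND-96 (pH 7.6), held at −80 mV with 200 ms steps to +50 mV. Compound up to 50 µM, current followed 2–8 min after application. Disinactivation = 100·Iss/Ipeak, three experiments.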

For assay [7], the target named is T1, Potassium voltage-gated channel subfamily A member 1. The assay can be described thus: Inhibition of Kvbeta-1-mediated inactivation of Kv1.1 channel expressed in xenopus oocytes by voltage clamp assay. Type of assay: cell-based, Oocyte. The method, boiled down: as §1
Assay [8] has as its target T2, Voltage-gated potassium channel subfamily A member 1/beta-1. The assay is described as follows: Inhibition of Kv1.1/Kvbeta1 N terminal chimera channel inactivation expressed in xenopus oocytes by voltage clamp assay. Type of assay: cell-based, Oocyte. In short, it runs like this: as §1
The target in assay [9] is T4, Potassium voltage-gated channel subfamily A member 4. The assay is described as follows: Inhibition of Kv1.4 channel inactivation expressed in xenopus oocytes at 50 uM by voltage clamp assay. Type of assay: cell-based. The conditions noted are these: Oocyte. On the set-up: scale not given: the % may be the effect or the level left. The method, boiled down:
as §3

Assay [10] has as its target T1, Potassium voltage-gated channel subfamily A member 1. The assay can be described thus: Inhibition of Kvbeta-1-mediated inactivation of Kv1.1 channel expressed in xenopus oocytes at 150 uM by voltage clamp assay. Type of assay: cell-based. On the set-up: scale not given: the % may be the effect or the level left. The settings on record: Oocyte.
The target is the same in assay [11]. The assay is described as follows: Inhibition of Kv-beta-1 mediated inactivation of Kv1.1 channel assessed as intracellular calcium accumulation in Tsa201 cells at 50 uM by FLIPR assay. Type of assay: cell-based. The method, boiled down:
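Tsa201 cells plated at 50,000/well and used the following day. Loaded with 3 µM Fluo-4 AM in HBSS with 2.5 mM probenecid, 60 min at 37 °C, then washed into calcium-free HBSS. Baseline read 5 s, compound added at final 50 µM (A23187 reference at 10 µM), fluorescence followed 3 min. Signal normalized to background. BAPTA-AM 10 µM counter-check for autofluorescence.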
In general terms: Calcium assays in cells follow changes in intracellular calcium, usually with a dye or a luminescent sensor.

Assay [12] deals with Mus musculus. The assay can be described thus: Anticonvulsant activity in CF1 mouse assessed as inhibition of pentylenetetrazole-induced seizure at 100 mg/kg, ip. Type of assay: functional, organism-based. On the set-up: dose 100 mg/kg. The method, boiled down: as §2
Assay [13] concerns the target T1, Potassium voltage-gated channel subfamily A member 1. The assay can be described thus: Inhibition of Kv-beta-1 mediated inactivation of Kv1.1 channel assessed as intracellular calcium accumulation in Tsa201 cells at 50 uM by FLIPR assay.

T4 sequence (P22459 whole entry, the tested form may be a part): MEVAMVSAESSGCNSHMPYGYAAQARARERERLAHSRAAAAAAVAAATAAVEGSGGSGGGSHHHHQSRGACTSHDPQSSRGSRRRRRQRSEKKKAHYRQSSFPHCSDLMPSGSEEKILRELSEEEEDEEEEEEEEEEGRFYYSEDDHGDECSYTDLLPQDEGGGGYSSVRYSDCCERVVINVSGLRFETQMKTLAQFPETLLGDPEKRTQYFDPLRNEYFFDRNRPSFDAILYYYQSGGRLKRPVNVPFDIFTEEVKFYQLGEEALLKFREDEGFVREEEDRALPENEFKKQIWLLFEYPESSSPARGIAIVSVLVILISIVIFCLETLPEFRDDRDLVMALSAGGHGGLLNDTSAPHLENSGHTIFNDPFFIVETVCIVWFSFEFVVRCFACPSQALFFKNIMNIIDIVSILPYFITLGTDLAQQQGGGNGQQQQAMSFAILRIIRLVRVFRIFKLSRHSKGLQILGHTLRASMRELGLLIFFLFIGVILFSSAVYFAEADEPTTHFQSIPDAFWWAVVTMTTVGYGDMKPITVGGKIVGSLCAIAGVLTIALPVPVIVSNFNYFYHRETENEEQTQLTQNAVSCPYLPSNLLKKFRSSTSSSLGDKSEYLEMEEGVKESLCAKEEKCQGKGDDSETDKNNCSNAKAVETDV
T1 sequence (Q09470 whole entry, the tested form may be a part): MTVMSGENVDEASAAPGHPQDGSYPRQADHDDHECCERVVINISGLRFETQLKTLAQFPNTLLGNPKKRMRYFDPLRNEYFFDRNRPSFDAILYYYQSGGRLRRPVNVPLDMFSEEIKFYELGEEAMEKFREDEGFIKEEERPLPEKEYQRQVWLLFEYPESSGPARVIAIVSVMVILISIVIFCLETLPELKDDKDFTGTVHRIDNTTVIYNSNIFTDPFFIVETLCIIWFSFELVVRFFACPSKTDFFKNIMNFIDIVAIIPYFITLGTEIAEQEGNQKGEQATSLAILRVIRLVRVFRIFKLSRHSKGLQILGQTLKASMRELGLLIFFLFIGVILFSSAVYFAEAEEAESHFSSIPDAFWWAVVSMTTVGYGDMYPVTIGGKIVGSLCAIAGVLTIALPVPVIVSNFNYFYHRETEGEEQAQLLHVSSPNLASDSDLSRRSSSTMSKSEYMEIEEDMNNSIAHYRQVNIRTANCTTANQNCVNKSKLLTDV
T2 sequence (Q09470 whole entry): as the sequence (Q09470 whole entry, the tested form may be a part) above
T2 sequence (Q14722 whole entry): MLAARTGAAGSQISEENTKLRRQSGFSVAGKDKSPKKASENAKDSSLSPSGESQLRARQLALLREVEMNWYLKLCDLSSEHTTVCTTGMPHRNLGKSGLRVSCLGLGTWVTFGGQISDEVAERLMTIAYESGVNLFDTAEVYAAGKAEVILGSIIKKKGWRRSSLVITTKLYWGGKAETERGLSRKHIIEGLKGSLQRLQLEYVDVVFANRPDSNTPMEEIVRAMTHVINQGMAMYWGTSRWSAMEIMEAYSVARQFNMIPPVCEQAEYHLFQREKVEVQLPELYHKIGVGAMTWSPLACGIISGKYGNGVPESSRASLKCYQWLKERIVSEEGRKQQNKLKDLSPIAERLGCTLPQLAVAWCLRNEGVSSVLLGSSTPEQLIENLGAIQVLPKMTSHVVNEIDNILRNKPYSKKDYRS

Take `C[C@@]1(c2ccccc2)NC(=O)N(C(=O)C2=Cc3cc(Cl)ccc3OC2)C1=O`: the Activity worked out at 18.8% in assay [1] and 37% in [2]. In addition, the outcome in assay [3] was inactive.
For `CC1(c2ccccc2)NC(=O)N(C(=O)/C=C/c2ccc(F)cc2)C1=O` (stereo not drawn), the Activity stood at 52.5% in assay [1] and 34% in [2]. Also, the result in assay [3] was inactive.
For the molecule `CC1(C)CC(=O)C(C(=O)Nc2cccc(C(F)(F)F)c2)C(=O)C1`, the Activity in [4] came to 40%; in [1] it was 18.5%. Moreover, in [3], the outcome was inactive. For the same molecule, the ED50 in the assay with Mus musculus [5] was found to be 32 mg/kg.
As to `O=[N+]([O-])C1(Br)COC(c2ccccc2)OC1` (stereo not drawn), the EC50 in [6] stood at 1.3 µM; in assay [7] it was 7.1 µM; in [8] it was 8.9 µM. The result in [3] was inactive.
As to `CC1(C)CC(=O)C(C(=O)Nc2ccc(Cl)cc2C(F)(F)F)C(=O)C1`, the values for the Activity in [9] and in [10] were 5% and 45%, respectively. In addition, in assay [3], the outcome was inactive. Also, the ED50 with Mus musculus [5] was 66 mg/kg.
Take `O=C(Nc1ccc([N+](=O)[O-])cc1)C1C(=O)C2=C(CCCC2)C1=O`: in assay [1], the Activity was 96.3%. Besides, the result (in [3]; with Mus musculus [12]) was inactive. Besides, the result in [11] and in assay [13] was Active.
As to `CC1(C)OCC(Br)([N+](=O)[O-])CO1`, the concentration for a half-maximal effect (EC50) stood at 2.3 µM in assay [6], 4.3 µM in assay [7] and 16.7 µM in [8]. Moreover, the result in assay [3] was inactive. Besides, the ED50 in the assay with Mus musculus [5] came out at 139 mg/kg.
